GSK3A inh = human GSK-3 alpha kinase inhibition; P49840; ADP-Glo luminescence, 60 min; inhibition, % at 10 µM; actives 0.1% (n = 320,000); AID 2650;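 active means more than half of replicates show inhibition above 20%; inconclusive means some but at most half of replicates above 20% inhibition; inactive means no replicate shows inhibition above 20%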;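 further: GST-tagged GSK-3 alpha with peptide substrate and 25 µM ATP; 0% = DMSO neutral wells and 100% = GW8510 positive control wells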
Target sequence (P49840 whole entry, looked up): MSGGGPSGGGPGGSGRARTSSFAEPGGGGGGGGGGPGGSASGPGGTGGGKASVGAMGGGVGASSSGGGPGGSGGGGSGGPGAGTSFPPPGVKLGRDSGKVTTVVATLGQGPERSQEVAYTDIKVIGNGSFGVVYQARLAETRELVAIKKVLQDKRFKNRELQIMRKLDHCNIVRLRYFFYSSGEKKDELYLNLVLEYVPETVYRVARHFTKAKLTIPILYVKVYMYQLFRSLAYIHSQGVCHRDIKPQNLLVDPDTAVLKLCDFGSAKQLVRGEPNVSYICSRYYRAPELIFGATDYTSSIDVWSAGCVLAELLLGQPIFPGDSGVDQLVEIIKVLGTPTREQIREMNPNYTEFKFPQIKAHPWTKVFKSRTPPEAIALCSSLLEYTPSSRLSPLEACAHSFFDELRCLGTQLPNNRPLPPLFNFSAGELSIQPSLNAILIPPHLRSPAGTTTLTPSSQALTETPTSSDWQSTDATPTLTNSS
GSK3beta inhib = blocks human GSK3beta kinase activity; GST-GSK3beta kinase, ADP-Glo luminescence, 60 min; stronger effect = lower value; P49841; activity score (negative = inhibition), % at 10 µM; AID 2097; actives 0.038% (n = 300,000);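 active means more than half of replicate wells score below -50%, meaning over 50% inhibition versus plate controls; inconclusive means some replicates but at most half score below -50%; inactive means no replicate scores below -50%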;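 further: 0% = median DMSO wells and -100% = median GW8510 positive control wells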
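Test system – GST-tagged human GSK3beta kinase, cell-free · Incubation – 60 min enzyme reaction, room temperature · Signal – ADP-Glo luminescence · Also added – peptide substrate and ATP at 25 µM · Controls – DMSO neutral wells and GW8510 at 20 µM as positive · Buffer or medium – Tris/MgCl2 kinase buffer · Measure – Luminescence-derived activity versus plate DMSO and GW8510 wells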
LANA-H2A inh = blocks KSHV LANA binding to histone H2A/H2B; Q9QR71; cell-free LANA-H2A/H2B peptide, fluorescence polarization; inhibition, % (no concentration beside the values); AID 2629; actives 0.6% (n = 320,000); in the data active means inhibition mostly above about 10%, no sharp cut-off; inactive means mostly below about 6.7%
TAG inh = reduces triacylglycerol accumulation in H9c2 cells; Nile Red lipid (TAG) fluorescence; cells loaded with 200 µM oleic acid; inhibition, % at 12.5 µM; actives 0.66% (n = 230,000); AID 651582;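 active means pattern-corrected inhibition of lipid staining of at least 50% with the nuclear-stain viability signal not falling by more than 50%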;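 further: 0% = DMSO wells and 100% = triacsin C control wells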
STK33 inh = inhibitors of human STK33 kinase; purified STK33, MBP phosphorylation, ADP-Glo luminescence; inhibition, % at 10 µM; actives 0.073% (n = 320,000);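 active means inhibition at or above 25%, using the most active replicate where run in duplicate; inactive means inhibition below 25%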
Lipid droplet = modulators of hepatic lipid droplet formation; AML12 mouse hepatocytes, oleate lipid droplets, BODIPY imaging; inhibition, % at 6.5 µM; actives 0.4% (n = 240,000); AID 1656;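 active means lipid droplet intensity inhibited by at least 50%, with more than 500 cells counted; inconclusive means wells with under 300 cells, treated as cytotoxic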
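Test system: AML12 hepatocytes (mouse); reagent: oleate loading, 100 µM; dosing: one dose, 6.5 µM compound; incubation: overnight exposure; signal: fluorescence imaging, 20x objective, two fields per well; read-out basis: % inhibition of corrected integrated BODIPY droplet signal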
* hit, by the source's call; ? = inconclusive; . = no result shown; + = active, no number; ! = not confirmed by another sample. Most compounds without a hit are left out; they make up all but 1.3% or so of the library.

SMILES	GSK3A inh	GSK3beta inhib	LANA-H2A inh	TAG inh	STK33 inh	Lipid droplet
O=S(Cc1ccc(Br)cc1)Cc1nnc(SCc2ccc(Br)cc2)n1-c1ccccc1 (centres undefined)	2.8	-2.0	2.4	.	0.2	.
CCOC(=O)c1ccc(NS(=O)(=O)c2ccc3c(c2)oc(=O)n3C)cc1	-4.5	3.3	32.3*	-8.7	0.8	8.8
COc1ccc(C(C(=O)NC(C)(C)C)N(Cc2ccco2)C(=O)CCC(=O)Nc2ccccn2)cc1 (centres undefined)	-1.7	-0.8	0.8	.	-0.5	11.0
O=C1CN(C(=O)COc2cccc(F)c2)c2ccccc2N1	-2.8	-0.8	3.0	.	-1.6	-3.9
CCCCOC(=O)c1ccc(NC(=O)/C=C/c2cccs2)cc1	-1.2	-3.9	3.7	.	0.0	65.2*
COc1cc2c(cc1OC)CN(CC(=O)Nc1ccc(C)cc1)CC2	-1.9	-2.4	-0.3	.	-0.8	.
Cn1nnnc1N=N/C(=N/Nc1ccccc1)c1ccccc1	-1.1	-3.0	-3.4	71.5*	-2.8	3.7
CN1C(=O)C(O)(CC(=O)/C=C/c2ccco2)c2cc(Br)ccc21 (centres undefined)	-3.6	1.0	1.3	.	0.4	-9.4
Cc1cc(O)c(C(=O)/C=C/c2cccc([N+](=O)[O-])c2)c(=O)o1	-0.1	0.6	16.0*	-0.1	-0.5	10.3
CC(=O)[C@@]1(O)CC[C@H]2[C@@H]3C[C@H](C)C4=CC(=O)C=C[C@]4(C)[C@@]3(F)[C@@H](O)C[C@@]21C	-2.6	2.2	18.3*!	24.2	-1.2	1.1
CS(=O)(=O)N1CCCC(C(=O)Nc2ccccc2F)C1 (centres undefined)	0.4	-4.2	9.0	17.6	-0.8	2.6
CS(=O)(=O)c1ccc(C(=O)OCC(=O)NCc2cccs2)cc1[N+](=O)[O-]	0.5	.	3.4	51.5*	0.2	.
CCN1CCN(C(=S)NC(=O)c2cc(OC)c(OC)c(OC)c2)CC1	-2.8	.	-2.0	15.9	-2.4	.
O=[N+]([O-])c1ccc(N=Nc2ccc(O)c3ccccc23)cc1	.	.	.	55.9*	.	.
C[C@@H]1C[C@H]2[C@@H]3CCC4=CC(=O)C=C[C@]4(C)[C@@]3(F)[C@@H](O)C[C@]2(C)[C@@]1(O)C(=O)CO	2.5	-5.8	0.9	39.2	-1.3	.
C=CCOc1cccc(C2/C(=C(\O)c3ccc4c(c3)OCCO4)C(=O)C(=O)N2Cc2cccnc2)c1 (centres undefined)	-0.3	0.1	0.1	.	-0.1	9.3
CCOc1ccc2nc(SC3CC(=O)N(c4ccc(OC)cc4)C3=O)sc2c1 (centres undefined)	1.1	1.6	0.3	13.1	-2.0	.
C=CCn1cnc2c(c1=O)c1nc3ccccc3nc1n2/N=C/c1cccc(OC)c1OC	-3.0	.	0.5	.	-0.7	.
Cc1ccc(/C=N/NC(=O)c2cc3c(ccc4ccccc43)o2)cc1[N+](=O)[O-]	-7.1	3.3	2.3	.	0.9	.
CC(=O)N1CCc2c(sc(NC(=O)CN3C(=O)c4ccccc4C3=O)c2C(N)=O)C1	38.6	-51.5*	-0.9	2.9	1.4	-7.3
COc1ccc2c(c1)C(=O)Cc1ccccc1O2	-2.2	6.3	17.4*	1.9	0.2	.
Cc1cc(C)c2c(=N)c3ccccc3n(CCCCCCCCn3c4ccccc4c(=N)c4c(C)cc(C)nc43)c2n1	.	.	.	53.1*	.	.
O=C(O)c1nn(CCOc2ccc(Br)cc2)c(=O)c2ccccc12	-0.3	.	13.2*	.	0.0	-11.5
Cc1ccn2nc(C(=O)OCC(=O)N(CC(C)C)C3CCS(=O)(=O)C3)nc2n1 (centres undefined)	-2.5	.	80.3*	0.0	0.1	.
CCOC(=O)c1ccc(NC(=O)CCCN2C(=O)NC3(CCCC3)C2=O)cc1	-0.1	.	12.4*	1.1	0.2	.
SMILES	GSK3A inh	GSK3beta inhib	LANA-H2A inh	TAG inh	STK33 inh	Lipid droplet
O=C(CSC1=NNC(c2ccccn2)S1)Nc1ccc(C(F)(F)F)cc1 (centres undefined)	-1.8	-0.1	2.4	32.2	-1.0	-39.2
O=C(NCc1ccc2c(c1)OCO2)c1cc(-c2ccc(Cl)cc2Cl)on1	-6.1	-0.4	-3.2	-8.0	-1.3	.
O=C(CS(=O)(=O)c1ccc(F)cc1)N1CCN(c2ccccc2)CC1	-3.2	0.8	3.5	5.5	-0.5	.
COc1ccc(N(CC(=O)Nc2cc(C)ccc2C)S(=O)(=O)c2c(C)noc2C)cc1	-0.4	2.0	4.4	.	-2.5	0.7
C/C(=N\Nc1nc2ccccc2nc1C)c1ccccc1O	-1.9	1.7	1.3	52.5*	-1.1	4.0
N#CC(C#N)=c1ccc2c(c1)N1C3=C(CCCC3)CC3CCCCC31N=2 (centres undefined)	6.5	-3.2	-2.7	92.4*	7.6	48.4
Cc1ccc(S(=O)(=O)N2CCC(C(=O)NCc3ccccc3Cl)CC2)cc1	-2.0	4.9	93.3*	.	-0.9	18.1
CCOc1ccc(C(=O)Nc2ccc(N3CCN(C(C)=O)CC3)cc2)cc1[N+](=O)[O-]	-1.3	-0.1	18.2*	13.5	-1.1	-4.1
